Assay results published in ChEMBL document CHEMBL1123610, “Synthesis and antineoplastic activity of 1a-formyl and 1a-thioformyl derivatives of mitomycin C and 2-methylaziridine” (1987).

Assays:
P388 [1] = test: In vivo antineoplastic activity against P388 leukemia; format: functional, Mus musculus
Procedure, shortened: (§1)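 Murine P388 lymphocytic leukemia screen, with tumor implanted ip and drug given ip. Response is %T/C = (median survival of treated / median survival of control) × 100, reported at the optimal dose per dose in mg/kg. Mitomycin C was run concurrently. MED is the lowest mg/kg per dose that reaches the criterion %T/C.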

P388 [2] = test: In vivo antineoplastic activity of mitomycin C sample run concurrently against P388 leukemia screen (optimal dosage); format: functional, Mus musculus; procedure, shortened: as §1
P388 [3] = test: In vivo antineoplastic activity against P388 leukemia screen inoculated intraperitoneally expressed as minimum effective dose; format: functional; conditions: Mus musculus, P388, ip; read-out: MED; procedure, shortened: as §1
B16 [4] = test: In vivo antineoplastic activity of mitomycin C sample run concurrently against B16 melanoma screen (optimal dosage); format: functional, Mus musculus
Procedure, shortened: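 Murine B16 melanoma test, with tumor implanted sc and treatment given iv. Activity is %T/C = (median survival of treated / median survival of untreated control) × 100, reported at the optimal dose in mg/kg per dose. A mitomycin C sample was run alongside. MED is the minimum mg/kg per dose meeting the activity criterion for %T/C.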

B16 [5] = test: In vivo antineoplastic activity against B16 melanoma screen inoculated subcutaneously expressed as minimum effective dose
B16 [6] = test: In vivo antineoplastic activity against B16 melanoma screen inoculated subcutaneously. Value in parenthesis indicates the optimal dosage
B16 [7] = test: In vivo antineoplastic activity against B16 melanoma screen inoculated intraperitoneally expressed as minimum effective dose; format: functional, Mus musculus
B16 [8] = test: In vivo antineoplastic activity against B16 melanoma screen inoculated intraperitoneally. Value in parenthesis indicates the optimal dosage; format: functional, Mus musculus

## CNC(=S)N1[C@H]2CN3C4=C(C(=O)C(N)=C(C)C4=O)[C@@H](COC(N)=O)[C@@]3(OC)[C@@H]21
P388 [1]
  T/C: 95%
P388 [2]
  T/C: 152%

## CO[C@@]12[C@H](COC(N)=O)C3=C(C(=O)C(C)=C(N)C3=O)N1C[C@H]1[C@H]2N1C(=S)SC
P388 [1]
  T/C: 122%
P388 [2]
  T/C: >333%

## CO[C@@]12[C@H](COC(N)=O)C3=C(C(=O)C(C)=C(N)C3=O)N1C[C@H]1[C@H]2N1C(=O)SC
P388 [1]
  T/C: 132%
P388 [2]
  T/C: 142%
P388 [3]
  minimal effective dose: 12.8 mg/kg

## COC(=O)N1[C@H]2CN3C4=C(C(=O)C(N)=C(C)C4=O)[C@@H](COC(N)=O)[C@@]3(OC)[C@@H]21
B16 [4]
  T/C: 147%
P388 [1]
  T/C: 194%
P388 [2]
  T/C: 275%
P388 [3]
  minimal effective dose: 3.2 mg/kg
B16 [5]
  MED: 6.4
B16 [6]
  T/C: 165%

## CNC(=O)N1[C@H]2CN3C4=C(C(=O)C(N)=C(C)C4=O)[C@@H](COC(N)=O)[C@@]3(OC)[C@@H]21
P388 [1]
  T/C: 121%
P388 [2]
  T/C: 142%

## CO[C@@]12[C@H](COC(N)=O)C3=C(C(=O)C(C)=C(N)C3=O)N1C[C@H]1[C@H]2N1C(=O)Sc1ccccc1
B16 [4]
  T/C: 147%
P388 [1]
  T/C: 200%
P388 [2]
  T/C: 275%
P388 [3]
  minimal effective dose: 1.6 mg/kg
B16 [5]
  MED: 1.6
B16 [6]
  T/C: 156%

## CO[C@@]12[C@H](COC(N)=O)C3=C(C(=O)C(C)=C(N)C3=O)N1C[C@H]1[C@H]2N1/C(S)=N\c1ccccc1
P388 [1]
  T/C: 127%
P388 [2]
  T/C: 200%
P388 [3]
  minimal effective dose: 2.56 mg/kg

## CO[C@@]12[C@H](COC(N)=O)C3=C(C(=O)C(C)=C(N)C3=O)N1C[C@H]1[C@H]2N1C(=S)Oc1ccccc1
P388 [1]
  T/C: 162%
P388 [2]
  T/C: 152%
P388 [3]
  minimal effective dose: 51.2 mg/kg

## CO[C@@]12[C@H](COC(N)=O)C3=C(C(=O)C(C)=C(N)C3=O)N1C[C@H]1[C@H]2N1C(=S)Sc1ccccc1
P388 [1]
  T/C: 167%
P388 [2]
  T/C: 172%
P388 [3]
  minimal effective dose: 12.8 mg/kg

## CO[C@@]12[C@H](COC(N)=O)C3=C(C(=O)C(C)=C(N)C3=O)N1C[C@H]1[C@H]2N1C(=O)Oc1ccccc1
B16 [7]
  MED: 3.2
B16 [8]
  T/C: 165%
B16 [4]
  T/C: 147%
P388 [1]
  T/C: 194%
P388 [2]
  T/C: 275%
P388 [3]
  minimal effective dose: 1.6 mg/kg

## CO[C@@]12[C@H](COC(N)=O)C3=C(C(=O)C(C)=C(N)C3=O)N1C[C@H]1[C@H]2N1C(=O)Nc1ccccc1
P388 [1]
  T/C: 116%
P388 [2]
  T/C: 142%
